How the values were obtained:
Type in all cases: functional
Conditions in all cases: read-out: Activity
K562 = assay: Growth inhibition of human K562 cells assessed as cell growth at 10 uM incubated for 48 hrs by sulforhodamine B assay relative to control
Procedure, shortened: (§1)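 Submitted to the NCI Developmental Therapeutics Program for the NCI60 human tumour cell line panel. First screen at a single 10 µM concentration. Read-out is growth relative to untreated control cells set at 100%.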

MDA-MB-435 = assay: Growth inhibition of human MDA-MB-435 cells assessed as cell growth at 10 uM incubated for 48 hrs by sulforhodamine B assay relative to control; procedure, shortened: as §1
SNB-19 = assay: Growth inhibition of human SNB-19 cells assessed as cell growth at 10 uM incubated for 48 hrs by sulforhodamine B assay relative to control
Procedure, shortened: (§2)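 Run by the NCI Developmental Therapeutics Program as part of its 60-line human tumour panel. Each compound tested at a single 10 µM dose. Growth expressed as % relative to untreated control cells (100%).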

LOX IMVI = assay: Growth inhibition of human LOX IMVI cells assessed as cell growth at 10 uM incubated for 48 hrs by sulforhodamine B assay relative to control; procedure, shortened: as §1
HCC 2998 = assay: Growth inhibition of human HCC 2998 cells assessed as cell growth at 10 uM incubated for 48 hrs by sulforhodamine B assay relative to control
Procedure, shortened: (§3)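 NCI Developmental Therapeutics Program NCI60 panel. Compounds that were active in the 10 µM one-dose screen went on to dose–response testing. Growth at each concentration is expressed relative to untreated control (100%). GI50 (concentration giving 50% of maximal inhibition of proliferation) and TGI (concentration giving total growth inhibition) were derived from the curves.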

A549 = assay: Growth inhibition of human A549/ATCC cells assessed as cell growth at 10 uM incubated for 48 hrs by sulforhodamine B assay relative to control; procedure, shortened: as §3
SK-MEL-28 = assay: Growth inhibition of human SK-MEL-28 cells assessed as cell growth at 10 uM incubated for 48 hrs by sulforhodamine B assay relative to control; procedure, shortened: as §2
ACHN = assay: Growth inhibition of human ACHN cells assessed as cell growth at 10 uM incubated for 48 hrs by sulforhodamine B assay relative to control
Procedure, shortened: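 NCI Developmental Therapeutics Program NCI60 human tumour cell line panel, one-dose primary screen with every compound at 10 µM. Growth is expressed as % of untreated control cells (100%).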

NCI-H226 = assay: Growth inhibition of human NCI-H226 cells assessed as cell growth at 10 uM incubated for 48 hrs by sulforhodamine B assay relative to control; procedure, shortened: as §1
RXF 393 = assay: Growth inhibition of human RXF 393 cells assessed as cell growth at 10 uM incubated for 48 hrs by sulforhodamine B assay relative to control; procedure, shortened: as §2
Malme-3M = assay: Growth inhibition of human Malme-3M cells assessed as cell growth at 10 uM incubated for 48 hrs by sulforhodamine B assay relative to control; procedure, shortened: as §1
IGROV-1 = assay: Growth inhibition of human IGROV-1 cells assessed as cell growth at 10 uM incubated for 48 hrs by sulforhodamine B assay relative to control; procedure, shortened: as §1
OVCAR-3 = assay: Growth inhibition of human OVCAR-3 cells assessed as cell growth at 10 uM incubated for 48 hrs by sulforhodamine B assay relative to control; procedure, shortened: as §2
KM12 = assay: Growth inhibition of human KM12 cells assessed as cell growth at 10 uM incubated for 48 hrs by sulforhodamine B assay relative to control; procedure, shortened: as §1
OVCAR-8 = assay: Growth inhibition of human OVCAR-8 cells assessed as cell growth at 10 uM incubated for 48 hrs by sulforhodamine B assay relative to control; procedure, shortened: as §2
NCI-H322M = assay: Growth inhibition of human NCI-H322M cells assessed as cell growth at 10 uM incubated for 48 hrs by sulforhodamine B assay relative to control; procedure, shortened: as §1
A498 = assay: Growth inhibition of human A498 cells assessed as cell growth at 10 uM incubated for 48 hrs by sulforhodamine B assay relative to control; procedure, shortened: as §3
UO-31 = assay: Growth inhibition of human UO-31 cells assessed as cell growth at 10 uM incubated for 48 hrs by sulforhodamine B assay relative to control; procedure, shortened: as §2
SF-268 = assay: Growth inhibition of human SF-268 cells assessed as cell growth at 10 uM incubated for 48 hrs by sulforhodamine B assay relative to control; procedure, shortened: as §2
M14 = assay: Growth inhibition of human M14 cells assessed as cell growth at 10 uM incubated for 48 hrs by sulforhodamine B assay relative to control; procedure, shortened: as §1
OVCAR-4 = assay: Growth inhibition of human OVCAR-4 cells assessed as cell growth at 10 uM incubated for 48 hrs by sulforhodamine B assay relative to control; procedure, shortened: as §2
RPMI-8226 = assay: Growth inhibition of human RPMI-8226 cells assessed as cell growth at 10 uM incubated for 48 hrs by sulforhodamine B assay relative to control; procedure, shortened: as §2
SK-MEL-5 = assay: Growth inhibition of human SK-MEL-5 cells assessed as cell growth at 10 uM incubated for 48 hrs by sulforhodamine B assay relative to control; procedure, shortened: as §2
OVCAR-5 = assay: Growth inhibition of human OVCAR-5 cells assessed as cell growth at 10 uM incubated for 48 hrs by sulforhodamine B assay relative to control; procedure, shortened: as §2
SN12C = assay: Growth inhibition of human SN12C cells assessed as cell growth at 10 uM incubated for 48 hrs by sulforhodamine B assay relative to control; procedure, shortened: as §2
U-251 = assay: Growth inhibition of human U-251 cells assessed as cell growth at 10 uM incubated for 48 hrs by sulforhodamine B assay relative to control; procedure, shortened: as §2
HCT-116 = assay: Growth inhibition of human HCT-116 cells assessed as cell growth at 10 uM incubated for 48 hrs by sulforhodamine B assay relative to control; procedure, shortened: as §1
SW-620 = assay: Growth inhibition of human SW-620 cells assessed as cell growth at 10 uM incubated for 48 hrs by sulforhodamine B assay relative to control; procedure, shortened: as §2
COLO 205 = assay: Growth inhibition of human COLO 205 cells assessed as cell growth at 10 uM incubated for 48 hrs by sulforhodamine B assay relative to control; procedure, shortened: as §3
SF-295 = assay: Growth inhibition of human SF-295 cells assessed as cell growth at 10 uM incubated for 48 hrs by sulforhodamine B assay relative to control; procedure, shortened: as §2
MDA-MB-468 = assay: Growth inhibition of human MDA-MB-468 cells assessed as cell growth at 10 uM incubated for 48 hrs by sulforhodamine B assay relative to control; procedure, shortened: as §1
SR = assay: Growth inhibition of human SR cells assessed as cell growth at 10 uM incubated for 48 hrs by sulforhodamine B assay relative to control; procedure, shortened: as §2
PC-3 = assay: Growth inhibition of human PC-3 cells assessed as cell growth at 10 uM incubated for 48 hrs by sulforhodamine B assay relative to control; procedure, shortened: as §2
NCI-H23 = assay: Growth inhibition of human NCI-H23 cells assessed as cell growth at 10 uM incubated for 48 hrs by sulforhodamine B assay relative to control; procedure, shortened: as §1
UACC-62 = assay: Growth inhibition of human UACC-62 cells assessed as cell growth at 10 uM incubated for 48 hrs by sulforhodamine B assay relative to control; procedure, shortened: as §2

Row | SMILES | growth at 10 µM (K562) [%] | growth at 10 µM (MDA-MB-435) [%] | growth at 10 µM (SNB-19) [%] | growth at 10 µM (LOX IMVI) [%] | growth at 10 µM (HCC 2998) [%] | growth at 10 µM (A549) [%] | growth at 10 µM (SK-MEL-28) [%] | growth at 10 µM (ACHN) [%] | growth at 10 µM (NCI-H226) [%] | growth at 10 µM (Malme-3M) [%] | growth at 10 µM (IGROV-1) [%] | growth at 10 µM (OVCAR-3) [%] | growth at 10 µM (KM12) [%] | growth at 10 µM (OVCAR-8) [%] | growth at 10 µM (NCI-H322M) [%] | growth at 10 µM (A498) [%] | growth at 10 µM (UO-31) [%] | growth at 10 µM (SF-268) [%] | growth at 10 µM (M14) [%] | growth at 10 µM (OVCAR-4) [%] | other results
1 | Cc1ccc(NC(=O)c2sc3nc4c(cc3c2N)C(=O)CCC4)cc1C | 5 | -67 | 31 | 39.2 | 10 | 19.5 | 37.3 | 43 | 56 | 47 | 23.9 | -17 | 19.5 | 31 | 35 | -16 | 45 | 42.7 | -23 | 32 | growth at 10 µM (RXF 393): -18%; growth at 10 µM (RPMI-8226): -2%; growth at 10 µM (SK-MEL-5): 16%; growth at 10 µM (OVCAR-5): 21%; growth at 10 µM (SN12C): 35%; growth at 10 µM (U-251): 10%; growth at 10 µM (HCT-116): 23%; growth at 10 µM (SW-620): 15%; growth at 10 µM (COLO 205): -63%; growth at 10 µM (SF-295): 8.72%; growth at 10 µM (MDA-MB-468): 4%; growth at 10 µM (SR): 11%
2 | Cc1cc(C)c(NC(=O)c2sc3nc4c(cc3c2N)CN(Cc2ccccc2)CC4)c(C)c1 | 13 | -11 | 44 | 29 | 30 | 25 | 46 | 40 | 36 | 28 | 42 | 5 | 15 | 30 | 47 | -7 | 37 | 42 | 17 | 44 | growth at 10 µM (PC-3): 25%; growth at 10 µM (NCI-H23): 27%; growth at 10 µM (RXF 393): 5%; growth at 10 µM (RPMI-8226): 13%; growth at 10 µM (UACC-62): 37%; growth at 10 µM (SK-MEL-5): 3%; growth at 10 µM (OVCAR-5): 54%; growth at 10 µM (SN12C): 36%; growth at 10 µM (U-251): 26%; growth at 10 µM (HCT-116): 16%; growth at 10 µM (SW-620): 13%; growth at 10 µM (SF-295): 8%; growth at 10 µM (MDA-MB-468): 10%
3 | CC1(C)CCc2cc(-c3ccn(S(=O)(=O)c4ccc(Cl)cc4Cl)n3)ccc2O1 | 75.7 | 95.7 | 87.2 | 104 | 99.1 | 83.7 | 102 | 103 | 87 | 85.1 | 94.5 | 101 | 92.9 | 97 | 90.5 | 68.9 | 73.3 | 99.5 | 85.9 | 69 | growth at 10 µM (PC-3): 62.3%; growth at 10 µM (NCI-H23): 98.1%; growth at 10 µM (RPMI-8226): 79%; growth at 10 µM (UACC-62): 72.6%; growth at 10 µM (SK-MEL-5): 97.3%; growth at 10 µM (OVCAR-5): 97.5%; growth at 10 µM (SN12C): 89.6%; growth at 10 µM (U-251): 87.9%; growth at 10 µM (HCT-116): 73.6%; growth at 10 µM (SW-620): 91.9%; growth at 10 µM (COLO 205): 106%; growth at 10 µM (SF-295): 94.4%; growth at 10 µM (MDA-MB-468): 81.5%; growth at 10 µM (SR): 77.9%

— ChEMBL document CHEMBL4715736, “Identification of anticancer agents based on the thieno[2,3-b]pyridine and 1H-pyrazole molecular scaffolds” (2016)
